Shown are actives, neighbours in structure and some others; about 1.7% of the full set was active somewhere.
m5-HT2A agonist – mouse Htr2a agonists via beta-arrestin recruitment, primary screen, cell-based, luminescence; CHO-K1 mHTR2A beta-arrestin complementation; percent of 30 µM serotonin response; activation, % at 7.6 µM; 0.66% of 360,000 active; AID 624169, 2012;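 active means activation above a run cutoff, the mean activation of all tested compounds plus 3 SD, cut at about 14% in these data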
PP1 inh – PP1-alpha phosphatase inhibitors, primary screen, counter-screen for PP5 inhibitor project, biochemical, fluorescence, OMFP substrate, single point. Serine/threonine-protein phosphatase PP1-alpha catalytic subunit (Homo sapiens), P62136. AID 2235, 2010. purified PP1alpha. 0.9% of 320,000 active. inhibition, % at 6.7 µM;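 active means inhibition above the mean inhibition of all tested compounds plus 3 SD, computed separately for each screening campaign, cut at about 15% in these data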
Target sequence (P62136 whole entry, looked up): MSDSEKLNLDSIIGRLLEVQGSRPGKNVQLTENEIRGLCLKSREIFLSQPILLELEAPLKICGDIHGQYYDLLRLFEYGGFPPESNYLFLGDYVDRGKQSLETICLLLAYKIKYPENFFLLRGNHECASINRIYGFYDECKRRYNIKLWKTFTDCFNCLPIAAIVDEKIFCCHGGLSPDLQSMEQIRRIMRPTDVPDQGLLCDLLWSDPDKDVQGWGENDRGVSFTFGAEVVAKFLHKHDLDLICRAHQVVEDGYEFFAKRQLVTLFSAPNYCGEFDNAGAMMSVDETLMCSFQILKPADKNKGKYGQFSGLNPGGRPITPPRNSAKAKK
PP5 inh – PP5 phosphatase inhibitors, primary screen, biochemical, fluorescence; Serine/threonine-protein phosphatase 5 (Homo sapiens), P53041; purified PP5c, OMFP substrate fluorescence; inhibition, % at 6.7 µM; 0.18% of 320,000 active; AID 1987, 2009;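 active means inhibition above the campaign's mean inhibition across all tested compounds plus 3 SD, cut at about 9.5% in these data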
JMJD2C inh – inhibitors of GASC-1 histone demethylase, primary screen, biochemical, fluorescence, DELFIA europium. GST-JMJD2C(1-420) H3K9me3 demethylation. inhibition, % at 2.35 µM. 0.069% of 330,000 active. AID 2099, 2009;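 active means more than half of a compound's replicate wells show inhibition beyond 50%, single wells judged on their own value; inconclusive means some, but no more than half, of replicates pass 50% inhibition; inactive means no replicate passes 50% inhibition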;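 further: signal counts dimethyl H3K9 product captured on neutravidin plate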
T cell HTS – modulators of CD8 T cell-vesicle binding, primary screen, mouse 2C CD8+ T cells, flow cytometry. 2C CD8+ T cell-vesicle binding; active compounds read low. response (vesicle binding), % at 7 µM. 0.068% of 330,000 active;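 active means response, share of CD8 T cells binding vesicles, and their 90th percentile fluorescence all below set limits, cut at about 80% in these data, passing the limit was not always enough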;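 further: values below 100% mean blocked vesicle binding to the CD8+ T cells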
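material = purified 2C TCR transgenic mouse naive CD8+ T cells | controls = Unloaded micro-vesicles (low), QL9 vesicles with 0.7% DMSO (high) | detection = cytometric PE anti-B7-1 and Alexa647 anti-CD8 signals after 1% paraformaldehyde fixation | incubation = binding step 1.5 h, 37 °C, antibody labelling 20 min, ice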
Of the large screens only hits and unclear results are named; the others gave an inactive call.

Cc1csc(NC(=O)CSc2nnc(NC(=O)COc3ccc(Cl)cc3)s2)n1	none
O=C(NCc1ccco1)C1Cc2c(-c3cccc(F)c3)ccnc2O1 (configuration not stated)	none (no result: PP1 inh, PP5 inh, JMJD2C inh, T cell HTS)
CCCCNCCCCOc1ccccc1	none
COc1ccc(CCn2c(C3CCCCC3)nc3c(c(=O)c4ccccc4n3C)c2=O)cc1	PP1 inh 16
Cc1cccc(NC(=O)NNC(=O)c2cc3occc3[nH]2)c1C	none
CCc1ccccc1OCC(=O)OCC(=O)Nc1cc(C)on1	PP1 inh 17
Cc1cc(O)c(-c2n[nH]c3c2C(c2cccc(O)c2)N(Cc2cccnc2)C3=O)cc1Cl (configuration not stated)	PP1 inh 17.1
Cc1noc(C)c1COc1ccccc1C(=O)NC(C)c1ccc(Cl)cc1 (configuration not stated)	none
CN(C)c1nc(/C=C(\C#N)C(N)=O)c(Cl)n1-c1ccc(F)cc1	none
C[C@H]1COC(=O)CC/C=C\C[C@H](CC(=O)N(CCO)Cc2ccccc2)C(=O)N1	none (no result: PP1 inh, PP5 inh)
COc1ccccc1C(=O)Nc1nc2cc3c(cc2s1)OCCO3	m5-HT2A agonist 23
CN(CC(=O)Nc1sc2c(c1C#N)CCCCC2)Cc1nc2ccccc2c(=O)[nH]1	PP1 inh 15.3
O=C1CCCC2=C1C(c1ccc(OS(=O)(=O)c3ccc(Cl)cc3)cc1)C1=C(CCCC1=O)O2	JMJD2C inh 57
O=C(O)CSc1nc(C(F)(F)F)cc(=O)n1-c1ccccc1	m5-HT2A agonist 17
O=[N+]([O-])c1cccc(/C=N/Nc2nc(NCc3ccccc3)nc(N3CCOCC3)n2)c1O	PP1 inh 17.3
O=C(Nc1nnc(-c2ccco2)o1)c1ccc2ccccc2c1	none
COc1cccc(CC2(CO)CCCN(Cc3cn[nH]c3-c3ccccc3)C2)c1 (configuration not stated)	none
CCC1CSC(Nc2ccc(C(=O)/C=C/c3ccc(Br)cc3)cc2)=N1 (configuration not stated)	PP1 inh 15
CC(C)c1ccc(NC(=O)[C@H](Cc2c[nH]c3ccccc23)NC(=O)[C@@H]2Cc3ccccc3CN2)cc1	PP1 inh 16.5
C#CCOCCOCCOCCNc1nc(N2CCN(C(=O)CCCCCCCCCCNC(=O)[C@H](CCCN=C(N)N)n3cc(C[C@@H](C)CC)nn3)CC2)nc(N2CCN(C(=O)CCCCCCCCCCNC(=O)[C@@H]([C@H](C)CC)n3cc(CCCCCN)nn3)CC2)n1	PP1 inh 71 (no result: m5-HT2A agonist, JMJD2C inh)
C=CCn1c(SCC(C)=O)nc2scc(-c3ccco3)c2c1=O	PP1 inh 15.3
OC1CCCC1NCc1ccnc2cc(Cl)ccc12 (configuration not stated)	none (no result: PP1 inh, PP5 inh, JMJD2C inh, T cell HTS)
COc1ccc(Cn2c(C3CCCCC3)nc3c(c(=O)c4ccccc4n3C)c2=O)cc1	none (no result: m5-HT2A agonist)
Cc1ccccc1CSCC1Nc2ccc(C(=O)NCCc3ccccc3)cc2NC1=O (configuration not stated)	none (no result: PP1 inh, PP5 inh, JMJD2C inh, T cell HTS)
FC(F)(F)c1cccc(Oc2nc(-c3ccccc3)nnc2C(F)(F)F)c1	none
CNC(=O)c1[nH]cnc1C(=O)Nc1ccccn1	none
COc1ccc2[nH]cc(CCNC(=S)NC3CCCC3)c2c1	none
O=C(Nc1ccccc1N1CCN(C(=O)c2ccc(Cl)cc2)CC1)c1ccc(Br)cc1	PP1 inh 16
O=C(CN(c1cccc(Br)c1)S(=O)(=O)c1ccccc1)N/N=C/c1cc([N+](=O)[O-])ccc1O	PP1 inh 16.5
NS(=O)(=O)c1ccc(NC(=O)COC(=O)COc2ccc3ccccc3c2)cc1	m5-HT2A agonist 17.4
O=C(C[n+]1cnn(CC(=O)c2ccc(Cl)cc2Cl)c1)c1ccc([N+](=O)[O-])cc1	PP1 inh 17.1
S=c1[nH]nc(-c2ccccn2)n1/N=C/c1ccc(-c2ccccc2Cl)o1	PP1 inh 15.4
CCOc1ccc(C(=O)Nc2nnc(S(=O)(=O)N(C)Cc3ccco3)s2)cc1	PP1 inh 17.1
COc1ccccc1-n1c(SCC(=O)N2CCCC2)nc2cccnc21	JMJD2C inh 62
COc1ccc(NC(=O)Nc2c(O)ccc3ccccc23)cc1	T cell HTS 39.3
CCOc1ccc(NC(=O)C2CCCN2S(=O)(=O)c2ccc3c(c2)C(C)(C)C(=O)N3C)cc1 (configuration not stated)	none
Cc1ccc(-c2nn(-c3ccccc3)cc2C2CC(c3ccccc3)=NN2C(=O)CCC(=O)O)cc1 (configuration not stated)	PP1 inh 17.4
COC(=O)c1ccc(Cn2nnc3c(=O)[nH]c(C4CCN(S(=O)(=O)c5cc(C)ccc5C)CC4)nc32)cc1	PP1 inh 16
Cn1c(SCc2cccc(F)c2)nnc1-c1ccccn1	none
O=C(NCCO)/C(=C\c1cccc([N+](=O)[O-])c1)NC(=O)c1cccs1	none (no result: PP1 inh, PP5 inh, JMJD2C inh, T cell HTS)
COc1ccc(OCCN2CCCC2)cc1Nc1nnc(Cl)c(Nc2ccccc2S(C)(=O)=O)n1	none (no result: PP1 inh, PP5 inh, JMJD2C inh, T cell HTS)
CC(C)(C)OC(=O)NC1CNNC1=O (configuration not stated)	none
O=C1CC(N2CCN(Cc3ccccc3)CC2)C(=O)N1 (configuration not stated)	none
O=C(CSc1nnc(CNC(=O)c2cccs2)o1)c1ccccc1	JMJD2C inh 97
O=S(=O)(c1cccc2cccnc12)N1CCN(c2ccc(F)cc2)CC1	none
Cc1ccccc1OC(=O)c1cccc(S(=O)(=O)N2CCN(C)CC2)c1	none
Cc1ccccc1S(=O)(=O)N1[C@@H](c2ccccc2)C(C(=O)O)=CC[C@H]1c1ccc(Cl)cc1	none
Cc1cccc(NC(=O)C2CCN(S(=O)(=O)c3cccc4nsnc34)CC2)n1	JMJD2C inh 51.7
O=C(CCCC(=O)Nc1cccc(Br)c1)N/N=C/c1cc([N+](=O)[O-])ccc1O	PP1 inh 16.3
Cc1cccc(NC(=O)CC2Nc3cccc4cccc(c34)NC2=O)c1 (configuration not stated)	JMJD2C inh 51
CC1(c2nnc(Cc3ccccc3)o2)CC(c2ccc(Br)cc2)=NO1 (configuration not stated)	PP1 inh 15.6
COc1ccccc1NC(=O)c1oc2ccccc2c1NC(=O)c1cc(OC)c(OC)c(OC)c1	none
Cc1cccc(NC(=O)C2CCCN(S(=O)(=O)c3cccc4nsnc34)C2)n1 (configuration not stated)	none
Cc1ccc(S(=O)(=O)NC(=O)COc2ccc([N+](=O)[O-])cc2)cc1	none
c1csc(-c2nc(CN3CCSCC3)cs2)c1	none
COc1cccc(C(C)(O)c2nc(-c3ccc(F)cc3OC)cs2)c1 (configuration not stated)	none (no result: PP1 inh, PP5 inh, JMJD2C inh, T cell HTS)
O=C(Cc1cccc2ccccc12)NC(NC(=S)Nc1ccccc1Cl)C(Cl)(Cl)Cl (configuration not stated)	PP1 inh 15.9
C=CCN(c1cccc(C(F)(F)F)c1)S(=O)(=O)c1cccc(C(=O)OCC(=O)NCCC)c1	none
NS(=O)(=O)c1ccc(N=C2C(=O)Nc3ccccc32)cc1	PP1 inh 16
Cc1ccc(S(=O)(=O)N2CCN(C(=O)COC(=O)c3ccccc3Cl)CC2)c(C)c1	m5-HT2A agonist 16.6
